Among the data in ChEMBL document CHEMBL4513216, “Probing the Open Global Health Chemical Diversity Library for Multistage-Active Starting Points for Next-Generation Antimalarials” (ACS Infect Dis, 2020) are cytotoxicity values, retold here.

The series can be described thus: Toxicity liver stage against HepG2, at 10uM. The class given is cell-based. Details: test concentration 10 uM, cell line HepG2-A16-CD81EGFP. Conditions: human, HepG2-A16-CD81EGFP cells; read-out: INHIBITION
Summed up: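 Uninfected HepG2-A16-CD81EGFP cells, 3 × 10^3 per well, 1536-well, plated on prespotted compound at 10 μM final, parasite-free screening media added to match infected plates; puromycin 10 μM positive, DMSO 0.5% negative; run in parallel with 48 h PbLuc assay at 37 °C, 5% CO2; viability by CellTiter-Glo luminescence, normalized to controls.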
Turning to `Cc1cccc(CN2C[C@@H](F)[C@@H](OCc3nc4ccccc4[nH]3)C2)n1`, the cytotoxicity at 10 µM came out at 8.01%.
Turning to `O=C(Cc1cccs1)N1CC(c2nc(-c3cnccn3)no2)C1`, the cytotoxicity at 10 µM was -0.921%.
For the molecule `COC(=O)N1CCC(CNS(=O)(=O)c2cnn(C)c2)CC1`, the cytotoxicity at 10 µM was -9.03%.
As for `CC(C)NC(=O)c1ccc2c(c1)nc1n2CCN(Cc2ccco2)C1`, the figure is 8.16%; as for `O=C(CCc1ccccc1)NCC1CCN(Cc2ccsc2)CC1`, 5.27%; as for `O=S(=O)(Nc1cnn(C2CCOCC2)c1)c1ccc2c(c1)CCO2`, 5.42%.
For the molecule `CN1C(=O)C[C@@H]2[C@@H]1CCN2C(=O)c1ccc[nH]1`, the cytotoxicity at 10 µM was -14.8%.
Consider `CCc1ccc(NC(=O)Nc2c(O)oc3ccccc3c2=O)cc1`, for which the cytotoxicity at 10 µM turned out to be 5.95%.
Take `CCn1nnc(NCc2cc(Cl)cc(Cl)c2OC)n1`: the cytotoxicity at 10 µM amounted to 13.6%.
As to `CCCc1noc(C2CCCCN2C(=O)C2CCCC2)n1` (configuration not stated), the cytotoxicity at 10 µM was -35.8%.
Take `CN(C)C(=O)c1cn[nH]c1C1CCCN1Cc1cncn1C` (configuration not stated): the cytotoxicity at 10 µM is -1.89%.
In the case of `Cc1c(S(=O)(=O)N2CCCCC2c2nnc(-c3cccs3)o2)cnn1C` (configuration not stated) it was 3.22%.
As for `CN(C)S(=O)(=O)N1CCC(c2c(C(N)=O)sc3ccccc23)C1` (configuration not stated), the figure is 4.83%; as for `CNc1nccnc1C1CN(C(=O)c2c[nH]cn2)CCO1` (configuration not stated), 3.4%; as for `Cn1cccc1C(=O)N1CCCCC1c1ccn2ccnc2n1` (configuration not stated), -28.2%.
Consider `COCc1nc(C2CCN(Cc3nccn3C)CC2)no1`, for which the cytotoxicity at 10 µM was -14.2%.
As for `CCn1cc(CN2C[C@@H]3CCCN3C[C@H]2CCSC)c(C)n1`, the cytotoxicity at 10 µM is -15.3%.
In the case of `COc1ccc(CN2CCc3c(nc(-c4ccccn4)[nH]c3=O)C2)cc1`, the cytotoxicity at 10 µM is -15.9%.
Consider `COc1ccc(SC(C)C(=O)N2CCC(C(=O)N3CCCC3)CC2)cc1` (configuration not stated), for which the cytotoxicity at 10 µM worked out at 1.03%.
Take `CCc1ccccc1CNC(=O)CNC(=O)C(C)(C)C`: the cytotoxicity at 10 µM turned out to be 2.29%.
Take `Cc1nc(CNCc2ccc(N3CCC(CO)CC3)nc2)cs1`: the cytotoxicity at 10 µM turned out to be 1.58%.
On to `Cc1ccoc1C(=O)NC(CC(C)C)C(=O)N1CCC(CO)CC1` (configuration not stated), for which the cytotoxicity at 10 µM came to 0.794%.
Turning to `CC(C)(CNC(=O)Nc1nccs1)N1CCOCC1`, the cytotoxicity at 10 µM is -9.47%.
In the case of `CNC(=O)NC(=O)CCN1CCCC1c1nc(C2CCCCC2)co1` (configuration not stated) it was 5.44%.
Regarding `OCC(O)CSCc1nnc(-c2cccc(F)c2)o1` (configuration not stated), the cytotoxicity at 10 µM turned out to be 15.4%.
Consider `COc1cccc(CNc2nc(C)cc(C)n2)c1OC`, for which the cytotoxicity at 10 µM is -6.44%.
For the molecule `Cc1cccc(COc2ccccc2C(=O)N2CCC(C(N)=O)CC2)c1`, the cytotoxicity at 10 µM was -7.08%.
For the molecule `O=C(Cn1cc(C2CC2)nn1)NC(c1cc(F)ccc1F)C1CC1` (configuration not stated), the cytotoxicity at 10 µM is -12.6%.
With `CC(CC#N)N(C)Cc1ccc(F)cc1F` (configuration not stated), the cytotoxicity at 10 µM was determined as 6.03%.
With `Cc1ccc2cc(C(=O)N3CCN(S(C)(=O)=O)CC3)[nH]c2c1`, the cytotoxicity at 10 µM was -58.1%.
In the case of `Cc1c(C(=O)N2CCC(C(O)c3ccc(Cl)cc3)CC2)cnn1C` (configuration not stated), the cytotoxicity at 10 µM was -0.916%.
Turning to `Cn1nccc1CNC(=O)NC1CCN(c2ncccc2Cl)C1` (configuration not stated), the cytotoxicity at 10 µM was 4.37%.
In the case of `Cc1nc2n(n1)CCN(S(=O)(=O)c1ccc(Cl)cc1)C2` it was 5.76%.
With `Cc1cc(C(C)NC(=O)c2cnc3onc(C)c3c2)c(C)o1` (configuration not stated), the cytotoxicity at 10 µM was 6.15%.
In the case of `COc1ccccc1CN(CC1CCCO1)C(=O)c1cc(C)n[nH]1` (configuration not stated) it was -2.28%; in that of `Cc1cc(C(C)(O)CNC(=O)C2(C)CCCC2)c(C)o1` (configuration not stated), -4.88%; in that of `CCNC(=O)NC(=O)CN1CCOC(c2ccc(Br)cc2)C1` (configuration not stated), 2.08%.
In the case of `Cn1ccnc1CCC1CCCCN1Cc1nccn1C` (configuration not stated) it was 8.13%; in that of `CN1CCN2CCN(Cc3cnc(NCc4ccccc4)nc3)CC2C1` (configuration not stated), -16.8%; in that of `CN(C)Cc1nnc(C2CCCN(c3nc(C(N)=O)cs3)C2)n1C` (configuration not stated), 1.05%.
As for `Cc1cc(C(=O)NC(C)c2nnn[nH]2)c2ccc(C)c(C)c2n1` (configuration not stated), the cytotoxicity at 10 µM is -10.7%.
As for `O=C(NCc1cccnc1N1CCc2ccccc2C1)c1cnc[nH]1`, the figure is 5.97%; as for `CCc1ncc(CNC2CC(=O)N(CCc3cccc(Cl)c3)C2)cn1` (configuration not stated), -3.62%; as for `CN(C)CC1CN(Cc2nc(-c3ccccn3)no2)CCO1` (configuration not stated), -5.8%.
As to `CC(NC(=O)NCCCN1CCCCCC1=O)c1nncn1C` (configuration not stated), the cytotoxicity at 10 µM is -0.734%.
For the molecule `CC(C)CCN(CCC(C)C)Cc1nc2c(cnn2C)c(=O)[nH]1`, the cytotoxicity at 10 µM was -5.57%.
Take `COC(=O)c1ccc(N2CCN(C(=O)c3cc(C)no3)C(C)C2)cc1` (configuration not stated): the cytotoxicity at 10 µM is -0.192%.
As to `CNC(=O)CCS(=O)(=O)Cc1cc(Cl)c2c(c1)OCCCO2`, the cytotoxicity at 10 µM is -6.31%.
Consider `CCc1nc(CN(C(C)=O)C2CCN(Cc3ccccc3F)C2)no1` (configuration not stated), for which the cytotoxicity at 10 µM was -12.3%.
For the molecule `COc1ccc(C2=CCN(C(=O)CN(C)S(C)(=O)=O)CC2)cc1`, the cytotoxicity at 10 µM was -3.99%.
In the case of `c1ccc(OCCN2CCc3c(ncn3C3CC3)C2)cc1`, the cytotoxicity at 10 µM is -10.3%.
As for `O=S(=O)(CCN1CCc2c(ncn2C2CC2)C1)c1ccccc1`, the figure is -14.5%.
On to `COc1ncccc1CNC(=O)NC(C)Cn1cccn1` (configuration not stated), for which the cytotoxicity at 10 µM was -12.5%.
Regarding `COc1ccc(C(=O)N2CCCS2(=O)=O)cc1`, the cytotoxicity at 10 µM was -1.88%.
In the case of `CCc1nccn1C1CCCN(C(=O)c2c(C)nsc2NC)C1` (configuration not stated), the cytotoxicity at 10 µM is -5.86%.
Consider `Cn1ccnc1CN1CCCN(C(=O)COC2CCCC2)CC1`, for which the cytotoxicity at 10 µM was -18.1%.
`CC(O)CN1CCN(C(=O)c2ccn(-c3cccc(Cl)c3)n2)CC1` (configuration not stated): the cytotoxicity at 10 µM is -6.8%.
As for `CC(NC(=O)N1CCN(CCc2ccccc2)CC1)c1nncn1C` (configuration not stated), the cytotoxicity at 10 µM came to 0.0722%.
In the case of `COc1ccccc1C(=O)N(C)Cc1ncc(C)c(OC)c1C`, the cytotoxicity at 10 µM amounted to 5.37%.
In the case of `NCC1CCC(c2c(C(=O)NCCO)sc3ccccc23)CC1` (configuration not stated) it was -11%; in that of `Cc1ccc(N2CCc3c(CN(C)Cc4ccco4)cncc3C2)nn1`, -6.57%.
Turning to `Cn1cc(C(=O)NCc2cn3c(n2)CN(CC2CCOC2)CC3)cn1` (configuration not stated), the cytotoxicity at 10 µM worked out at 5.22%.
On to `Cc1nc(CN2CCC3(CCN(Cc4nccn4C)CC3)C2=O)cs1`, for which the cytotoxicity at 10 µM was -1.43%.
As for `CN(C)C(=O)[C@@H]1CCO[C@@H]2CCN(Cc3ccccc3)C[C@@H]21`, the figure is -12.1%; as for `O=C1CC2(CCN(Cc3ccncc3)C2)CN1c1cccc(F)c1` (configuration not stated), -152%.
For the molecule `O=C1N(c2cncnc2)CCC12CCCN(Cc1ccccn1)C2` (configuration not stated), the cytotoxicity at 10 µM is -9.35%.
Turning to `CCOCC1CN(C(=O)c2cnoc2C)Cc2cnn(C)c21` (configuration not stated), the cytotoxicity at 10 µM is 0.384%.
`COCCn1cc2c(n1)C(CNCc1ccco1)OCC2` (configuration not stated): the cytotoxicity at 10 µM is -11.9%.
In the case of `COCC1CC2(CCN(Cc3cccc(C#N)c3)CC2)CN1C(C)C` (configuration not stated), the cytotoxicity at 10 µM is 0.866%.
For the molecule `CC(C)N1C(=O)C2(CCN(C)CC2)c2cc(F)ccc21`, the cytotoxicity at 10 µM is -110%.
Regarding `CN1CC(=O)N(c2ccccc2)CC12CCN(CC1CCOCC1)C2` (configuration not stated), the cytotoxicity at 10 µM is 4.22%.
Turning to `O=C(NCCn1nc(C2CCNC2)c2cccnc21)c1ccccc1` (configuration not stated), the cytotoxicity at 10 µM was -23.9%.
